From ChEMBL document CHEMBL1136016, “Synthesis, biological activity, and molecular modeling investigation of new pyrazolo[4,3-e]-1,2,4-triazolo[1,5-c]pyrimidine derivatives as human A(3) adenosine receptor antagonists” (J Med Chem, 2002)

Key:
[1] = molecular target: Adenosine receptors; A2b & A3 (Homo sapiens) (UniProt P29275+P0DMS8); assay: Selectivity ratio (h2B/hA3); format: protein assay
[2] = molecular target: Adenosine receptors; A1 & A3 (Homo sapiens) (UniProt P30542+P0DMS8); assay: Selectivity ratio (hA1/hA3); format: protein assay
Adenosine receptor A1 [3] = molecular target: T1, Adenosine receptor A1 (Homo sapiens, UniProt P30542); assay: Displacement of [3H]DPCPX from human Adenosine A1 receptor expressed in CHO cells; range 294-480; format: cell-based
T1 sequence (P30542 whole entry): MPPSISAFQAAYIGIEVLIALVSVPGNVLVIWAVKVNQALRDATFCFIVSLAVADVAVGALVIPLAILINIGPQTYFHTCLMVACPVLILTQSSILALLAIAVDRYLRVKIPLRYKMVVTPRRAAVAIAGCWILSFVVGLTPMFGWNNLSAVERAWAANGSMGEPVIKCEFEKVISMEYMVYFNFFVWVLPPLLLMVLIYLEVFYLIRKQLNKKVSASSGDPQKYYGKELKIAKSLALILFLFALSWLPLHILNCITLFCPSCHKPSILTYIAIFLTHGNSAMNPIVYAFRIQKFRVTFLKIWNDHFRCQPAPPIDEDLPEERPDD

Adenosine receptor A2b [4] = molecular target: T2, Adenosine receptor A2b (Homo sapiens, UniProt P29275); assay: Displacement of [3H]DPCPX from human Adenosine A2B receptor expressed in HEK293 cells; range 140-186; format: cell-based
T2 sequence (P29275 whole entry): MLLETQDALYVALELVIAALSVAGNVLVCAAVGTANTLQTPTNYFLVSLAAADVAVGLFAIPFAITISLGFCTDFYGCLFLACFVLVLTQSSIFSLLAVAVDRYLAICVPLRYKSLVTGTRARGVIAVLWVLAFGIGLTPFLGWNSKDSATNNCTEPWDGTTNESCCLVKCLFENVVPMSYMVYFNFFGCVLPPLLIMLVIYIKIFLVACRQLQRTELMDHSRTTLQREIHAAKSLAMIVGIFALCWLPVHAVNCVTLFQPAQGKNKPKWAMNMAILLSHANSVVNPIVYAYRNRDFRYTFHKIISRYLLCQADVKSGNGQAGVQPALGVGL
Outline: (§1)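 Membranes from HEK-293 cells with human recombinant A2B receptor. Incubation 60 min at 25 °C in 50 mM Tris HCl, 10 mM MgCl2, 1 mM EDTA, 0.1 mM benzamidine, pH 7.4, with 2 IU/mL adenosine deaminase and 40 nM [3H]DPCPX. At least six to eight test concentrations. Nonspecific binding defined with NECA. n = 3-6.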

Adenosine receptor A3 [5] = molecular target: T3, Adenosine receptor A3 (Homo sapiens, UniProt P0DMS8); assay: biochemical
T3 sequence (P0DMS8 whole entry): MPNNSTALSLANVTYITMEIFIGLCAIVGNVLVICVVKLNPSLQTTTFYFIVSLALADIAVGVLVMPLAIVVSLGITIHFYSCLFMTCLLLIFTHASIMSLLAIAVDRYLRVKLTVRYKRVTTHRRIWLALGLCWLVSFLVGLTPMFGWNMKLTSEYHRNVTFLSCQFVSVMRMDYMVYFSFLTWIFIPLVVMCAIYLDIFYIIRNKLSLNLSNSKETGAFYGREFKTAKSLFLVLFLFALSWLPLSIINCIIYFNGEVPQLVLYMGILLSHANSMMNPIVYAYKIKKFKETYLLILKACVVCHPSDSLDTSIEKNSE

Adenosine receptor A2a [6] = molecular target: T4, Adenosine receptor A2a (Homo sapiens, UniProt P29274); assay: Displacement of [3H]SCH-58261 from human Adenosine A2A receptor expressed in HEK293 cells; range 34-50; format: cell-based
T4 sequence (P29274 whole entry): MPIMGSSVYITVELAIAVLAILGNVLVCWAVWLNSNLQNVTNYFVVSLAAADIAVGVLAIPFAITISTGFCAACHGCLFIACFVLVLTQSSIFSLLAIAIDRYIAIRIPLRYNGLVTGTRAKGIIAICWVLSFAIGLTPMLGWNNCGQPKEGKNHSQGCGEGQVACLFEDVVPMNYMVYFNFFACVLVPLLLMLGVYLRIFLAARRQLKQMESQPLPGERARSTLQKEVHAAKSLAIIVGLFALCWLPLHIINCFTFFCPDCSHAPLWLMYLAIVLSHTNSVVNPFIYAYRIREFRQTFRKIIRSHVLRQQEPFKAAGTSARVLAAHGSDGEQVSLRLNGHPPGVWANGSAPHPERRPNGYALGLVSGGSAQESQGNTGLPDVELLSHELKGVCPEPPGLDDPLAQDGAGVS

Adenosine receptor A2b [7] = molecular target: T2, Adenosine receptor A2b; assay: Displacement of [3H]DPCPX binding at human Adenosine A2B receptor expressed in HEK293 cells; format: cell-based; outline: as §1
Adenosine receptor A3 [8] = molecular target: T3, Adenosine receptor A3; assay: Inhibition of IB-MECA agonist-mediated cAMP production in CHO cell membranes expressing human Adenosine A3 receptor; range 130-279; format: functional, cell-based
Adenosine receptor A3 [9] = molecular target: T3, Adenosine receptor A3; assay: Displacement of [3H]MRE3008-F20 from human Adenosine A3 receptor expressed in HEK cells; range 19-34; format: cell-based, HEK293
Adenosine receptor A2a [10] = molecular target: T4, Adenosine receptor A2a; assay: Displacement of [3H]SCH-58261 from human Adenosine A2A receptor expressed in HEK293 cells; format: cell-based
Adenosine receptor A1 [11] = molecular target: T1, Adenosine receptor A1; assay: Displacement of [3H]DPCPX from human Adenosine A1 receptor expressed in CHO cells; range 436-810; format: cell-based
Outline: (§2)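 Human recombinant A1 receptor in CHO cell membranes, resuspended in 50 mM Tris HCl pH 7.4. Displacement run 120 min at 25 °C with 1 nM [3H]DPCPX, 50 µg protein per assay, and at least six to eight test concentrations. Nonspecific binding defined with CHA. Bound and free separated on glass-fiber filters; filter radioactivity counted. n = 3-6.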

Adenosine receptor A3 [12] = molecular target: T3, Adenosine receptor A3; assay: Displacement of […] from human Adenosine A3 receptor expressed in CHO cells; format: cell-based
Outline: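 Membranes of CHO cells stably expressing human A3 receptor (50 µg protein/assay), incubated in duplicate with 1 nM [3H]MRE3008-F20 in 50 mM Tris HCl, 10 mM MgCl2 (pH 7.4) and six to eight ligand concentrations, 120 min at 4 °C. Nonspecific binding was set with 1 µM MRE3008-F20. Separation was by GF/B filtration and scintillation counting; n = 3-6.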

Adenosine receptor A2a [13] = molecular target: T4, Adenosine receptor A2a; assay: Displacement of [3H]SCH-58261 from human Adenosine A2A receptor expressed in CHO cells; format: cell-based
Outline: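 Membranes from CHO cells expressing the human receptor (50 µg protein) with [3H]SCH58261 and six to eight competitor concentrations. Incubated 60 min at 25 °C. Nonspecific binding was set with NECA.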

Adenosine receptor A3 [14] = molecular target: T3, Adenosine receptor A3; assay: Inhibition of IB-MECA agonist-mediated cAMP production in membranes of CHO cells expressing human Adenosine A3 receptor; format: functional, cell-based
Outline: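 Human A3-CHO membranes (in 50 mM Tris HCl, 10 mM MgCl2, 1 mM EDTA, pH 7.4) were preincubated for 10 min at 37 °C with 5 µM GTP, 0.5 mM Ro 20-1724 and 2.0 IU/mL adenosine deaminase. IB-MECA (100 nM) or antagonist was then added with 1 mM ATP and forskolin for 10 min. The reaction was stopped by 2 min boiling. cAMP was measured by [3H]cAMP competitive protein binding using beef adrenal binding protein, 150 min at 4 °C.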

Adenosine receptor A1 [15] = molecular target: T1, Adenosine receptor A1; assay: Displacement of [3H]DPCPX from human Adenosine A1 receptor expressed in CHO cells; format: cell-based; outline: as §2
Adenosine receptor A3 [16] = molecular target: T3, Adenosine receptor A3; assay: biochemical; remark: listed apart in the source
Adenosine receptor A2a [17] = molecular target: T4, Adenosine receptor A2a; assay: Displacement of [3H]SCH-58261 from human Adenosine A2A receptor expressed in HEK293 cells; range 36-70; format: cell-based
Adenosine receptor A1 [18] = molecular target: T1, Adenosine receptor A1; assay: Displacement of [3H]DPCPX from human Adenosine A1 receptor expressed in CHO cells; range 253-401; format: cell-based; outline: as §2
Adenosine receptor A2b [19] = molecular target: T2, Adenosine receptor A2b; assay: Displacement of [3H]-DPCPX from human Adenosine A2B receptor expressed in HEK293 cells; range 107-172; format: cell-based
Outline: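 HEK-293 membranes expressing the human receptor were incubated 60 min at 25 °C. Six to eight test concentrations were used. Nonspecific binding was set with NECA. n = 3-6.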

SMILES	Ratio [1]	Ratio [2]	Ki (Adenosine receptor A2b [7])	further results
Cn1cc2c(nc(NC(=O)Nc3cccc(Cl)c3)n3nc(-c4ccco4)nc23)n1	512	875		
CCCn1cc2c(nc(NC(=O)Nc3ccc(F)cc3)n3nc(-c4ccco4)nc23)n1	555	1300		Ki (Adenosine receptor A1 [3]): 376 nM; Ki (Adenosine receptor A2b [4]): 161 nM; Ki (Adenosine receptor A3 [5]): 0.29 nM; Ki (Adenosine receptor A2a [6]): 42 nM
CCn1cc2c(nc(NC(=O)Nc3cccc(Cl)c3)n3nc(-c4ccco4)nc23)n1	93.7	155		
O=C(Nc1cccc(Cl)c1)Nc1nc2ccc(Cl)cc2c2nc(-c3ccco3)nn12	157	54		
Cn1cc2c(nc(NC(=O)Nc3ccc(S(=O)(=O)O)cc3)n3nc(-c4ccco4)nc23)n1	> 400	> 400	> 10000 nM	IC50 (Adenosine receptor A3 [8]): 190 nM; Ki (Adenosine receptor A3 [9]): 25 nM; Ki (Adenosine receptor A2a [10]): 594 nM; Ki (Adenosine receptor A1 [11]): > 10000 nM
Cn1cc2c(nc(NC(=O)Nc3ccc([N+](=O)[O-])cc3)n3nc(-c4ccco4)nc23)n1	419	2590	180 nM	Ki (Adenosine receptor A3 [12]): 0.43 nM; Ki (Adenosine receptor A2a [13]): 695 nM; IC50 (Adenosine receptor A3 [14]): 5.5 nM; Ki (Adenosine receptor A1 [15]): 1110 nM
CCn1cc2c(nc(NC(=O)Nc3ccc([N+](=O)[O-])cc3)n3nc(-c4ccco4)nc23)n1	348	1740	226 nM	Ki (Adenosine receptor A3 [12]): 0.65 nM; Ki (Adenosine receptor A2a [13]): 614 nM; Ki (Adenosine receptor A1 [15]): 1130 nM
CCCCn1cc2c(nc(NC(=O)Nc3ccc(F)cc3)n3nc(-c4ccco4)nc23)n1	170	398		Ki (Adenosine receptor A3 [16]): 0.8 nM; Ki (Adenosine receptor A2a [17]): 50 nM; Ki (Adenosine receptor A1 [18]): 318 nM; Ki (Adenosine receptor A2b [19]): 136 nM
CCCCn1cc2c(nc(NC(=O)Nc3ccc(OC)cc3)n3nc(-c4ccco4)nc23)n1	946	925		
CCCCn1cc2c(nc(NC(=O)Nc3cccc(Cl)c3)n3nc(-c4ccco4)nc23)n1	116	408		
